# Test system: Plasmodium falciparum
# Experiment: Antiplasmodial activity against chloroquine-sensitive Plasmodium falciparum D6 by LDH release assay
# Type: functional, organism-based
# Conditions: not given
row,SMILES,IC50
1,COc1cc(Nc2nc(NCCCNc3ccnc4cc(Cl)ccc34)nc(N3CCOCC3)n2)cc(OC)c1,250 nM
2,Clc1ccc2c(NCCCNc3nc(NC4CCCCC4)nc(N4CCCCC4)n3)ccnc2c1,1740 nM
3,C[C@@H]1CC[C@H]2[C@@H](C)C(=O)O[C@@H]3O[C@@]4(C)CC[C@@H]1[C@]32OO4 [ARTEMISININ],30 nM

# Test system: Vero
# Experiment: Cytotoxicity against african green monkey Vero cells
# Type: cell-based
# Conditions: Chlorocebus sabaeus
# Outline: (§1)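 Cytotoxicity was run in parallel on three mammalian lines: LLC-PK11 (pig kidney epithelial cells), HepG2 (human hepatoma cells) and Vero (monkey kidney […]). Compounds with no cytotoxicity up to the highest tested concentration, 48, were recorded as NC.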
row,SMILES,IC50
1,COc1cc(Nc2nc(NCCCNc3ccnc4cc(Cl)ccc34)nc(N3CCOCC3)n2)cc(OC)c1,32700 nM
2,Clc1ccc2c(NCCCNc3nc(NC4CCCCC4)nc(N4CCCCC4)n3)ccnc2c1,34300 nM
3,COc1cccc2c1C(=O)c1c(O)c3c(c(O)c1C2=O)C[C@@](O)(C(=O)CO)C[C@@H]3O[C@H]1C[C@H](N)[C@H](O)[C@H](C)O1 [DOXORUBICIN],20000 nM

# Test system: HepG2
# Experiment: Cytotoxicity against human HepG2 cells
# Type: cell-based
# Conditions: not given
# Outline: as §1
row,SMILES,IC50
1,COc1cc(Nc2nc(NCCCNc3ccnc4cc(Cl)ccc34)nc(N3CCOCC3)n2)cc(OC)c1,25400 nM
2,Clc1ccc2c(NCCCNc3nc(NC4CCCCC4)nc(N4CCCCC4)n3)ccnc2c1,8300 nM
3,COc1cccc2c1C(=O)c1c(O)c3c(c(O)c1C2=O)C[C@@](O)(C(=O)CO)C[C@@H]3O[C@H]1C[C@H](N)[C@H](O)[C@H](C)O1 [DOXORUBICIN],420 nM

# Test system: Plasmodium falciparum
# Experiment: Antiplasmodial activity against chloroquine-resistant Plasmodium falciparum W2 by LDH release assay
# Type: functional, organism-based
# Conditions: not given
row,SMILES,IC50
1,COc1cc(Nc2nc(NCCCNc3ccnc4cc(Cl)ccc34)nc(N3CCOCC3)n2)cc(OC)c1,220 nM
2,Clc1ccc2c(NCCCNc3nc(NC4CCCCC4)nc(N4CCCCC4)n3)ccnc2c1,2220 nM
3,C[C@@H]1CC[C@H]2[C@@H](C)C(=O)O[C@@H]3O[C@@]4(C)CC[C@@H]1[C@]32OO4 [ARTEMISININ],25 nM

# Test system: not listed separately
# Experiment: Selectivity index, IC50 for african green monkey (Cercopithecus aethiops) Vero cells to IC50 for chloroquine-sensitive Plasmodium falciparum D6
# Type: functional
# Conditions: not given
# Outline: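 The selectivity index of antimalarial activity was calculated from Vero cell cytotoxicity relative to the antiplasmodial IC50 against each P. falciparum clone (D6 or W2).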
row,SMILES,Selectivity Index
1,COc1cc(Nc2nc(NCCCNc3ccnc4cc(Cl)ccc34)nc(N3CCOCC3)n2)cc(OC)c1,130.8
2,Clc1ccc2c(NCCCNc3nc(NC4CCCCC4)nc(N4CCCCC4)n3)ccnc2c1,19.7
3,C[C@@H]1CC[C@H]2[C@@H](C)C(=O)O[C@@H]3O[C@@]4(C)CC[C@@H]1[C@]32OO4 [ARTEMISININ],>500

# Test system: not listed separately
# Experiment: Cytotoxicity against pig LLC-PK11 cells
# Type: cell-based
# Conditions: Sus scrofa
# Outline: as §1
row,SMILES,IC50
1,COc1cc(Nc2nc(NCCCNc3ccnc4cc(Cl)ccc34)nc(N3CCOCC3)n2)cc(OC)c1,8300 nM
2,Clc1ccc2c(NCCCNc3nc(NC4CCCCC4)nc(N4CCCCC4)n3)ccnc2c1,10500 nM
3,COc1cccc2c1C(=O)c1c(O)c3c(c(O)c1C2=O)C[C@@](O)(C(=O)CO)C[C@@H]3O[C@H]1C[C@H](N)[C@H](O)[C@H](C)O1 [DOXORUBICIN],850 nM

# Test system: not listed separately
# Experiment: Selectivity index, IC50 for african green monkey (Cercopithecus aethiops) Vero cells to IC50 for chloroquine-resistant Plasmodium falciparum W2
# Conditions: not given
row,SMILES,Selectivity Index
1,COc1cc(Nc2nc(NCCCNc3ccnc4cc(Cl)ccc34)nc(N3CCOCC3)n2)cc(OC)c1,148.6
2,Clc1ccc2c(NCCCNc3nc(NC4CCCCC4)nc(N4CCCCC4)n3)ccnc2c1,15.4
3,C[C@@H]1CC[C@H]2[C@@H](C)C(=O)O[C@@H]3O[C@@]4(C)CC[C@@H]1[C@]32OO4 [ARTEMISININ],>670
